# Sampled rows, rich in hits. Any-hit rate of the full collection: about 1.8%.
# procasp7 counter = counter-screen for procaspase-3 activators: activators of human procaspase-7; P55210; recombinant procaspase-7, Ac-DEVD-pNA absorbance 405 nm; D23A/D198A/D206A triple mutant, cannot self-cleave; scale: DMSO 0, 5 µM enzyme 100; hit rate 0.093% among 330,000; activation, % at 8.5 µM;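 active = percent activation above the screen-wide mean plus 3 SD, cut at about 25% in these data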
#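 Material: Procaspase-7 triple mutant (PC-7 D3A) | Quantity: 2 µM procaspase-7 mutant as dispensed | Reagent: DEVD-pNA substrate | Times: 1 h preincubation, 2 h reaction | Technique: 405 nm absorbance of p-nitroaniline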
# ZTA counter = ZTA (EBV) inhibition in EBNA-1 counter-screen | P03206 | ZTA-DNA binding, fluorescence polarization | inhibition, % at 11 µM | hit rate 0.15% among 320,000; in the data active = inhibition above about 33%
# GSTO1 inh = counter-screen for RBBP9 inhibitors: inhibitors of human GSTO1 | recombinant GSTO1, activity-based probe fluorescence polarization | hit rate 1.1% among 300,000 | inhibition, % at 5.96 µM | P78417;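 active = inhibition above the campaign mean inhibition plus 3 SD, cut at about 35% in these data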
# proCasp3 act = activates human procaspase-3; P42574; recombinant procaspase-3 D3A, Ac-DEVD-pNA absorbance 405 nm; activation, % at 8.5 µM; hit rate 0.11% among 330,000; AID 463141;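 active = activation above the mean of all tested compounds plus 3 SD, cut at about 21% in these data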
#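 material = Procaspase-3 D3A mutant | probe or stimulus = Ac-DEVD-pNA | compound = single dose, 8.5 µM nominal compound, 0.8% DMSO | timing = 1 h preincubation, 2 h reaction | measured by = 405 nm absorbance of p-nitroaniline, reads at 0 and 120 min | benchmarks = DMSO-only low control, 5 µM PC-3 D3A high control | repeats = singlicate, each compound tested once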
# EBNA-1 inh = blocks EBNA-1 binding to DNA | EBNA-1 DNA binding, fluorescence polarization | inhibition, % at 14.8 µM | hit rate 0.34% among 300,000 | AID 1950; in the data active = inhibition above about 28%
# Apaf-1 inh = inhibitors of human Apaf-1 apoptosome; O14727; reconstituted apoptosome caspase-3 activity, DEVD-Rh110 fluorescence; inhibition, % at 20 µM; hit rate 0.71% among 330,000; AID 489030; active = inhibition of at least 40% at 20 µM
#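 System – cell-free apoptosome with Apaf-1, procaspase-3 and caspase-9 · Buffer or medium – pH 7.5 Hepes buffer with CHAPS, BSA, DTT · Also added – cytochrome c with DEVD-Rh110 · Times – 30 min compound preincubation, 50 min activation, room temperature · Technique – Rh110 fluorescence intensity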
# Apaf-1 inh conf = confirmation of Apaf-1 inhibitors. shares compounds with Apaf-1 inh. reconstituted apoptosome, caspase-3 DEVD-Rh110 fluorescence. inhibition, % at 20 µM. hit rate 25% among 1,800;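 active = mean inhibition of at least 40% at 20 µM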
# Rh110 interf inh = interferes with Rh110 fluorescence, flagging false Apaf-1 inhibitors. shares compounds with Apaf-1 inh. Rh110 fluorescence interference, quenched caspase reaction. activation (fluorescence interference), % at 20 µM. 1,800 tested, under 10 active;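 active = signal rise of 40% or more at 20 µM, treated as a fluorescence artifact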
# Fluor interf inh = Apaf-1 inhibitor counter-screen fluorescence artifact; IC50, µM; shares compounds with Apaf-1 inh; fluorescence interference counterscreen, Apaf-1 assay format; 460 tested, under 10 active; call rule not given here
# Hits are given with their value; - = inactive; . = no result shown.
SMILES,procasp7 counter,ZTA counter,GSTO1 inh,proCasp3 act,EBNA-1 inh,Apaf-1 inh,Apaf-1 inh conf,Rh110 interf inh,others
CC[C@@H](C)[C@@H]1CN([C@@H](CN2CCC[C@H]2CN2C(N)=NC[C@H]2CC(C)C)C(C)C)C(=N)N1CCc1ccc(Cl)c(Cl)c1,-,.,.,-,.,63,-,-,
CCN1C(=O)c2ccc(C(=O)Nc3ccc4c(c3)OCO4)cc2C1=O,-,-,-,-,-,-,.,.,
Cc1ccc(S(=O)(=O)N2CCN(CC(=O)Nc3ccnn3C3CCCC3)CC2)cc1,-,-,.,-,.,-,.,.,
O=C(COC(=O)COc1ccc(Br)cc1)Nc1ccc2c(c1)OCCO2,-,-,.,-,.,-,.,.,
O=C(CCNC(=O)c1ccc([N+](=O)[O-])cc1)Nc1ccc(S(=O)(=O)N2CCOCC2)cc1,-,-,-,-,-,-,.,.,
O=C(NC1CC1)C1=C[C@H](c2ccc(C(F)(F)F)cc2)C[C@H](OCCCCO)O1,-,-,-,-,-,50,-,-,
CCOC(=O)c1cc2cc3ccccc3cc2[nH]1,-,-,-,-,-,58,-,-,
CN(C)c1oc(-c2ccco2)nc1C#N,-,-,-,-,-,-,.,.,
c1ccc(C[C@H]2CN=C(Nc3ccccc3)N2CCCC2CCCCC2)cc1,-,.,.,-,.,47,-,-,
COc1ccc(OC)c(C2CC(=O)N3CN(c4cccc(Cl)c4C)CSC3=C2C#N)c1 (configuration not stated),-,-,-,-,-,-,.,.,
COc1cc(NS(=O)(=O)c2ccc(Cl)cc2)c(C(=O)O)cc1OC,-,-,-,-,-,-,.,.,
Cc1c(C(=O)N(C)CCOc2ccccc2)oc2c(Cl)cccc12,-,-,.,-,.,44.6,-,-,
CN1CCN(CC(=O)N2CCn3c4c(c5cc(C6CCCCC6)ccc53)CCCC42)CC1 (configuration not stated),-,-,-,-,-,58,-,-,
CC(=O)Nc1ccc(C(=O)CSc2nnnn2C)cc1,-,-,-,-,-,-,.,.,
CC(C)c1ccc(NC(=O)CN2C(=O)NC3(CCCCCCC3)C2=O)cc1,-,.,.,-,.,-,.,.,
Nc1ccc(Sc2cc(Cl)nc(N)n2)cc1,-,-,-,-,-,-,.,.,
CC1Cc2ccccc2N1C(=O)CN1C(=O)NC2(CCCCC2)C1=O (configuration not stated),-,-,.,-,.,-,.,.,
CN1Cc2c(N3CCOCC3)nc3sc(C(=O)c4ccc(Br)cc4)c(N)c3c2CC1(C)C,-,-,-,-,-,56,62,-,Fluor interf inh=-
CCC(C)Sc1cccc(-c2nc3cc(C)ccn3c2NC2CCCCC2)c1 (configuration not stated),-,.,.,-,.,40.7,-,-,
CCN1C(=NCCOC)N[C@@H](c2cccc(F)c2)C(C(=O)OC)=C1C,-,-,-,-,-,-,.,.,
Cc1cccc(NC(=O)CC2Nc3cccc4cccc(c34)NC2=O)c1 (configuration not stated),-,-,-,-,-,71,-,-,
COc1ccc(OC)c(S(=O)(=O)NCC(=O)NC2CCCc3ccccc32)c1 (configuration not stated),.,.,.,.,.,-,.,.,
COc1cc(OC)c(C2CC(=O)N3CN(C)CSC3=C2C#N)cc1OC (configuration not stated),-,-,-,-,-,-,.,.,
CCN(CC(=O)Nc1ccccc1C(F)(F)F)C(=O)c1ccccc1SCC(=O)N1CCCC1,-,-,-,-,-,42.9,-,-,
CN(C)CCN(C(=O)c1cccc2ccccc12)c1nc2cc3c(cc2s1)OCO3,-,-,-,-,-,51.8,-,-,
SMILES,procasp7 counter,ZTA counter,GSTO1 inh,proCasp3 act,EBNA-1 inh,Apaf-1 inh,Apaf-1 inh conf,Rh110 interf inh,others
O=C(CNc1cccc2ccccc12)N/N=C/c1ccccn1,-,-,-,-,-,48,-,-,
COc1ccc(C2(c3ccc(OC)cc3)NC(=O)N(CC(=O)Nc3ccc(N4CCOCC4)cc3)C2=O)cc1,-,-,-,-,-,40.9,-,-,
Cc1ccc(S(=O)(=O)N2CCN(c3ncnc4sccc34)CC2)cc1,-,-,-,-,-,-,.,.,
O=C(O)c1ccc(NC2=C(N3CCOCC3)C(=O)c3ccccc3C2=O)cc1,-,-,46.4,-,-,67.9,50.6,-,Fluor interf inh=-
O=C(COC(=O)c1cccc(F)c1)NC(=O)NCc1ccccc1,-,.,.,-,.,-,.,.,
CCOc1cc(CNc2ccc3cn[nH]c3c2)ccc1OC,-,-,-,-,-,85,49,-,Fluor interf inh=-
O=C(Nc1nc2ccccc2[nH]1)c1cccs1,-,-,-,-,-,-,.,.,
Cc1c(C)n(Cc2ccccc2)c2ncnc(Cl)c12,-,-,-,-,-,-,.,.,
O=C(/C=C/c1ccc(-c2ccccc2[N+](=O)[O-])o1)c1ccco1,-,-,-,-,-,43,-,-,
C#CCOCCOCCOCCNc1nc(N2CCN(C(=O)C(Cc3cc4ccccc4[nH]3)n3cc(C(N)C(C)CC)nn3)CC2)nc(N2CCN(C(=O)C(Cc3cc4ccccc4[nH]3)n3cc(C(N)C(C)CC)nn3)CC2)n1 (configuration not stated),-,-,-,-,-,-,.,.,
Cc1cccc(NC2=C(NCCO)C(=O)c3ccccc3C2=O)c1,-,-,42,-,-,56,-,-,
COC(=O)C1=C(C)N(Cc2ccccc2)C(=NCCc2c[nH]c3ccccc23)N[C@H]1c1cccc(F)c1,-,.,.,-,.,60,-,-,
C=CCN(CC=C)C(=S)Nc1ccc2nsnc2c1,-,-,42,-,-,96,-,-,
CC1CCN(C(=O)C(NS(=O)(=O)c2cccc3nsnc23)C(C)C)CC1 (configuration not stated),-,-,-,-,-,-,.,.,
O=C(OCC(=O)N1CCN(S(=O)(=O)c2ccccc2)CC1)c1ccc([N+](=O)[O-])o1,-,-,-,-,-,80,-,-,
